These results are taken from ChEMBL document CHEMBL3272036, “Reactions of 2-acyloxyisobutyryl halides with nucleosides. Synthesis and biological evaluation of some 3"-acyl and 3',5'-diacyl derivatives of 1-beta-D-arabinofuranosylcytosine” (J Med Chem, 1976).

The test system of experiment [1] is L1210. As to the kind of experiment: Antitumor activity against mouse L1210 cells allografted in BDF1 mouse assessed as survival at 50 mg/kg, ip administered as single dose measured on day 30 relative to vehicle-treated control. Type of experiment: functional, organism-based. Details: dose 50 mg/kg.
A further experiment has as its system Herpesviridae sp. As to the kind of experiment: Antiviral activity against Herpes Simplex virus HF infected in African green monkey BGM cells assessed as plaque reduction measured on day 5 by disk diffusion assay. The experiment is classed as functional. To be noted: 120 h, read-out: ED50 (the source's name). For orientation: In agar diffusion tests the substance spreads into inoculated agar from a disc or well.

For experiment [2], the system named is L1210. As to the kind of experiment: Antitumor activity against mouse L1210 cells allografted in BDF1 mouse assessed as increase in life span at 100 mg/kg, ip administered as single dose relative to vehicle-treated control. The experiment is classed as functional. To be noted: route intraperitoneal. In outline:
(§1)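 Single intraperitoneal injection given 24 h after the leukemic cells were introduced, at 100, 200, 500 or 1000 mg/kg. Read-out is % increase in life span (ILS), with the count of 30-day survivors per group recorded (group sizes 7–8 mice).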

Experiment [3] has as its system L1210. Kind of experiment: Antitumor activity against mouse L1210 cells allografted in BDF1 mouse assessed as survival at 200 mg/kg, ip administered as single dose measured on day 30 relative to vehicle-treated control. The experiment is classed as functional, organism-based. Details: dose 200 mg/kg. Put shortly:
(§2)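 Leukemic L1210 cells were introduced into mice. Each compound was then given as a single intraperitoneal injection 24 h later. Activity is expressed as % increase in life span (ILS), with the count of 30-day survivors per group. Doses tested were 100, 200, 500 and 1000 mg/kg.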

A further experiment concerns Vaccinia virus. Kind of experiment: Antiviral activity against Vaccinia virus IHD infected in African green monkey BGM cells assessed as plaque reduction measured on day 5 by disk diffusion assay. The experiment is classed as functional. To be noted: Orthopoxvirus vaccinia, 120 h, read-out: ED50 (the source's name).
For experiment [4], the system named is L1210. Kind of experiment: Antitumor activity against mouse L1210 cells allografted in BDF1 mouse assessed as increase in life span at 200 mg/kg, ip administered as single dose relative to vehicle-treated control. The experiment is classed as functional. To be noted: route intraperitoneal. In outline:
as §1

The test system of a further experiment is HeLa. Kind of experiment: Cytotoxicity against human HeLa cells after 48 hrs by Coulter counter analysis. To be noted: read-out: ED50 (the source's name). The experiment is classed as functional.
Experiment [5] deals with L1210. As to the kind of experiment: Antitumor activity against mouse L1210 cells allografted in BDF1 mouse assessed as survival at 1000 mg/kg, ip administered as single dose measured on day 30 relative to vehicle-treated control. Type of experiment: functional, organism-based. Details: dose 1000 mg/kg. Put shortly: as §2
Experiment [6] concerns L1210. Kind of experiment: Antitumor activity against mouse L1210 cells allografted in BDF1 mouse assessed as increase in life span at 1000 mg/kg, ip administered as single dose relative to vehicle-treated control. Type of experiment: functional. To be noted: route intraperitoneal. Put shortly:
as §1

The structures appear in SMILES notation. pEC50: −log10 of the molar value. Values after ≈ are worked out from the molar mass of the structure shown. Active and inactive are the calls of the source. The calls are words filed in the database; no cut-off is given here.

On to `CCCCCC(=O)O[C@H]1[C@H](O)[C@H](n2ccc(N)nc2=O)O[C@@H]1CO`, for which the result in the experiment on L1210 [1] and in the experiment with L1210 [3] was inactive. Besides, the pEC50 was 5.82 in the experiment on Herpesviridae sp. and 6.32 in the experiment with Vaccinia virus. Also, in the experiment with L1210 [2], the ILS at 100 mg/kg was determined as 5%. For the same compound, the ILS at 200 mg/kg in the experiment on L1210 [4] was 21%. Moreover, the EC50 with HeLa was 0.05 mg/L (≈ 0.146 µM).
For the compound `CCCCCCCC/C=C/CCCCCCCC(=O)OC[C@H]1O[C@@H](n2ccc(N)nc2=O)[C@@H](O)[C@@H]1OC(=O)CCCCCCC/C=C/CCCCCCCC`, the outcome in the experiment on L1210 [1] was inactive. The pEC50 in the experiment on Herpesviridae sp. and in the experiment on Vaccinia virus was under 4.52 in each case. The ILS at 100 mg/kg in the experiment with L1210 [2] was found to be 14%. Further, the ILS at 200 mg/kg in the experiment on L1210 [4] is over 253%. Besides, the EC50 with HeLa was found to be 2.5 mg/L (≈ 3.24 µM).
For `CCCCCCCCCCCC(=O)O[C@H]1[C@H](O)[C@H](n2ccc(N)nc2=O)O[C@@H]1CO`, the outcome in the experiment on L1210 [1] was Active. Further, the outcome in the experiment with L1210 [5] was inactive. In addition, the ILS at 1000 mg/kg in the experiment with L1210 [6] is -28%. For the same compound, the pEC50 with Herpesviridae sp. is 6.60; in the experiment with Vaccinia virus, 7.30. Moreover, the ILS at 100 mg/kg in the experiment with L1210 [2] is over 258%. Besides, the ILS at 200 mg/kg in the experiment on L1210 [4] was over 257%. Also, the EC50 in the experiment with HeLa was 0.08 mg/L (≈ 0.188 µM).
